# Source: PubChem
# Beta cell apopt: blocks beta cell apoptosis | INS-1E cytokine-induced death, ATP luminescence, 48 h; percent of positive-control rescue, neutral wells zero | 300,000 compounds, 0.8% hits | protection from apoptosis, % (test concentration not listed);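 active = Every replicate reaches about 75%, or at least half do and their mean reaches it too, limit read from the data; inconclusive = At least half of replicates reach the limit but their mean does not; inactive = Under half of replicates reach the limit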;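 note: 0% = cytokine-treated negative control wells and 100% = positive control rescue; higher means more ATP so stronger rescue from cytokine killing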
# SKKanGAS inh: SKKanGAS growth inhibition | 300,000 compounds, 1.3% hits | inhibition, % at 7.5 µM | AID 1662 | S. pyogenes SKKanGAS, kanamycin growth, BacTiter-Glo, 6 h;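 active = mean replicate score, as percent of positive control median, at least 50; inconclusive = mean below 50 but one replicate at or above 50; inactive = mean and every replicate below 50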;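 note: strain carries kanamycin resistance gene driven by streptokinase promoter and grows in 40 µg/ml kanamycin; loss of luminescence reflects streptokinase promoter inhibition or plain growth inhibition; 0% = median of DMSO wells and 100% = positive control at its reference dose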
# Calb FLC: C. albicans growth modulation with fluconazole; growth inhibition, % (no concentration beside the values); AID 1979; C. albicans CaCi-2 (fluconazole-resistant clinical isolate) + fluconazole, Alamar Blue growth, 48 h; 300,000 compounds, 0.57% hits;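 active = growth inhibition above about 58% in most replicates, limit read from the data, passing the limit was not always enough; inconclusive = exactly half the replicates above a set limit; inactive = most replicates below a set limit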;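 note: all wells also contain fluconazole at 8 µg/ml as a sub-toxic cotreatment; 0% = median of DMSO wells and 100% = median of geldanamycin control wells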
# Mdm2-MdmX inh: inhibitors of human Mdm2/MdmX interaction; O15151+Q00987; SaOS-2 split-luciferase Mdm2/MdmX complementation, luminescence; inhibition, % at 8 µM; 330,000 compounds, 3% hits; AID 485346;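 active = inhibition of at least 50% at 8 µM in the primary screen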
# Target sequence (O15151 whole entry, looked up): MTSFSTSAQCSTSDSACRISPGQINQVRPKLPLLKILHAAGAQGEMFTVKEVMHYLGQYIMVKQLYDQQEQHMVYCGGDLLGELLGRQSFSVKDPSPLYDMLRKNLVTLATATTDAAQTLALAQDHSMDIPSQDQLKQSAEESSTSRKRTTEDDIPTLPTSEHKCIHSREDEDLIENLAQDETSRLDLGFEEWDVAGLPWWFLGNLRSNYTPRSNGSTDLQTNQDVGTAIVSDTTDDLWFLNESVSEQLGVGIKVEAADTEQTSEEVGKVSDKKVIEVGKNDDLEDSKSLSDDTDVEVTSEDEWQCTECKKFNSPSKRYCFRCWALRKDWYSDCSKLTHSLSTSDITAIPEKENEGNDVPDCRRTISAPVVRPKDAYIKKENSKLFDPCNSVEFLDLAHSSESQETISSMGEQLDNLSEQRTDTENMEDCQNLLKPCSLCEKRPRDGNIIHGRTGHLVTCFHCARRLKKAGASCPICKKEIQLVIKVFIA
# Target sequence (Q00987 whole entry, looked up): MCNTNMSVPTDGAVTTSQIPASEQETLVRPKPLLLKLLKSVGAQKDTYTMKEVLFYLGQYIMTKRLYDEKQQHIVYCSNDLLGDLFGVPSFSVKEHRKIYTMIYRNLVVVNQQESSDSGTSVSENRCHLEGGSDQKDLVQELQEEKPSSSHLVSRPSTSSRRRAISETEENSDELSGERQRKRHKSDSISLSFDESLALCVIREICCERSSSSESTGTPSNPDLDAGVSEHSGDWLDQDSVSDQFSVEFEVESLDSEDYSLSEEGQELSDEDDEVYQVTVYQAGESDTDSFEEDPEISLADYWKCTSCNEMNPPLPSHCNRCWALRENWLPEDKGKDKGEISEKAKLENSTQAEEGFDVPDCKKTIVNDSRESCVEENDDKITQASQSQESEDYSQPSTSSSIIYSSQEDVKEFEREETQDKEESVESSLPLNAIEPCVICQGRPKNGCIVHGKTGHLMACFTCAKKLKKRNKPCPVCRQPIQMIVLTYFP
# CSC inhib: cancer stem cell inhibition; 300,000 compounds, 1.1% hits; cancer stem cell-like cells viability, luminescence; inhibition, % at 7.5 µM; AID 2717; in the data active = inhibition above about 75%; inconclusive = no clear call, values can overlap the other calls; tested in HMLE shEcad cells
# T cruzi inh: T. cruzi replication inhibition; T. cruzi beta-gal in NIH3T3, luminescence, 90 h; inhibition, % (concentration not given with the values); 300,000 compounds, 1.4% hits;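 active = mean inhibition across valid replicates above about 55%, limit read from the data; inconclusive = mean below that limit but half or more replicates reach it; inactive = mean below it, under half of replicates reach it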;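 note: signal also drops with host cell toxicity which is not excluded here; 0% = plate median of DMSO wells and 100% = zero luminescence signal; higher percent means less beta-gal luminescence so fewer parasites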
#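 System: Mouse NIH/3T3 fibroblasts infected with β-gal-expressing T. cruzi Tulahuen C4 | Quantity: NIH/3T3 cells, 5,000 per well | Reagent: 5000 reporter trypomastigotes per well | Dosing: Compound pinned at 50 nL/well, DMSO | Schedule: 3 h host attachment, then at least 90 h co-culture | Detection: GalScreen luminescence, 60 min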
# * = called active by the depositor; ? = inconclusive; . = no result shown. A selection: hits, their analogues and other compounds. The true share with any hit is near 5.7%.
SMILES,Beta cell apopt,SKKanGAS inh,Calb FLC,Mdm2-MdmX inh,CSC inhib,T cruzi inh
c1ccc(-c2nc(N3CCN(c4ccccc4)CC3)nc(-n3ccnc3)n2)cc1,.,60*,11,-12,37,60*
C#CC[N+]1(CC#Cc2ccccc2)CCCCC1,-1,-1,1,11,-10,-11
CCOc1ccc(NC(=O)CN(C)C(=O)C2CC(=O)N(c3ccc4c(c3)OCCO4)C2)cc1OCC (stereo not given),-1,52*,10,12,-6,-13
O=S(=O)(NCc1ccncc1)c1ccc(S(=O)(=O)NCC2CCCO2)cc1 (stereo not given),21,8,5,-10,140*,-14
Cc1ccccc1C(=O)Nc1nnc(-c2ccc(F)cc2)o1,9,61*,89*,28,24,18
CC(C)C(NC(=O)c1ccccc1)C(=O)N1CCCCCC1 (stereo not given),1,2,6,8,-10,-5
O=C(c1cnn2c1NC(c1ccc(Br)cc1)CC2C(F)(F)F)N1CCN(C23CC4CC(CC(C4)C2)C3)CC1 (stereo not given),0,21,2,0,22,13
FC(F)(F)c1cccc(Nc2nc(N3CCCC3)nc(N3CCCC3)n2)c1,1,75*,-18,0,9,16
Cc1ccc(S(=O)(=O)NNC(=O)c2cc3cc4ccccc4nc3s2)cc1,.,13,32,21,6,-4
CNC(=S)N1N=C(c2ccc(Br)cc2)CC1c1ccc(Br)cc1 (stereo not given),.,8,-12,10,2,78*
NC(=O)NC(=O)COC(=O)c1ccc(Cl)c(S(=O)(=O)N(Cc2ccccc2)c2ccc(Cl)cc2)c1,-13,26,45,-7,86*,5
CCOC(=O)c1cnc(-n2nc(C)cc2C)nc1NNc1ncc(-c2ccccc2)cn1,96*,28,6,48,37,15
CCN(CC)CCNC(=O)c1ccc(NC(=O)COc2ccc3c(c2)CCC3)cc1,-2,.,.,7,.,.
CC(C)(C)OC(=O)N[C@@H](COCc1ccccc1)C(=O)N[C@@H](CO)[C@H](O)[C@@H]1C[C@@H]1C(=O)NC1CCCCC1,-4,5,6,-20,-19,1
S=C(NC1CCCCC1)N1CCn2cccc2C1c1ccncc1 (stereo not given),-2,-3,3,22,-7,-9
CCCCC(C(=O)NC1CCCC1)N(C(=O)c1snc(C(N)=O)c1N)c1ccc(C)cc1 (stereo not given),8,5,4,9,.,12
Cc1cc(C)c(-c2cc(NC(=O)COC(=O)c3ccc(C#N)cc3)n(-c3ccccc3)n2)cc1C,-5,25,77*,-10,-8,3
C[C@@H](CSc1ccc(Br)cc1)CN1CC[C@H](NC(=O)OCc2ccccc2)CCC1=O,3,.,.,-12,91*,.
Cc1cc(=O)oc2cc(OCc3ccc(C(=O)OCC(=O)N(C)C4CCS(=O)(=O)C4)cc3)ccc12 (stereo not given),2,6,4,1,-5,9
Cc1cc(C)c2nc(SCCc3ccccc3)nc(C)c2c1,-5,71*,8,-9,-2,21
CCC(C)NC(=O)CCS(=O)(=O)c1ccc2c(c1)n(C)c(=O)c(=O)n2C (stereo not given),-7,3,-4,23,12,-14
O=C(N/N=C/c1ccc([N+](=O)[O-])o1)C1CCCC1,8,-8,25,8,12,72*
CC1(C)C2CCC1(C)C(OCC[N+](C)(C)CC(=O)OC1CCCCC1)C2 (stereo not given),47,0,67,40,25,63*
CCC(Sc1nc(C)cc(C)n1)C(=O)NC1=NN=C(c2ccc(C)cc2)CS1 (stereo not given),127*,10,-6,-8,45,53
Cc1cccc(N/N=C/c2ccc(O)c(O)c2O)c1,-4,14,-4,-1,6,1
SMILES,Beta cell apopt,SKKanGAS inh,Calb FLC,Mdm2-MdmX inh,CSC inhib,T cruzi inh
CC(C)(C)NC(=S)N/N=C/c1cc(Br)c(O)c(Br)c1,5,13,76*,17,7,27
Cc1cccc(NC(=O)Cn2nc(-c3cccs3)ccc2=O)c1C,-6,1,-3,-12,-5,9
CCCOc1cccc(NC(=O)c2c(-c3ccccc3)noc2C)c1,-5,-6,4,-7,6,11
O=C1Nc2ccccc2Oc2cc([N+](=O)[O-])ccc21,13,9,2,19,14,67*
O=C(Nc1cc(F)cc(F)c1)c1ccc(NCCCN2CCCCCC2)c([N+](=O)[O-])c1,2,-2,98*,30,44,19
CC1(C)Cc2ccccc2-c2c1c(=O)n(Cc1ccccc1)c1nnnn21,17,60*,-9,19,46,16
Oc1ccc(Br)cc1C1Nc2ccccc2S1 (stereo not given),5,25,2,-24,9,7
CSc1nc(N)nc(SCC(=O)C23CC4CC(CC(C4)C2)C3)c1C#N,11,0,-1,21,.,65*
O=C(CCN1CCN(Cc2ccccc2)CC1)Nc1cccc(Cl)c1,-3,2,-10,10,-3,55*
O=C(Nc1ccncc1)c1cccc(S(=O)(=O)N2CCN(c3ccc(F)cc3)CC2)c1,3,-8,-2,31,7,58*
CN1C(=O)/C(=C/c2ccccc2Cl)Sc2ccc(C(=O)NCc3cccnc3)cc21,-1,71*,29,25,-6,9
CN(CCNC(=O)c1ccc(CS(=O)(=O)c2c(Cl)cccc2Cl)o1)CCc1ccccc1,0,-7,-5,38,-5,29
COc1ccc(/C=N/Nc2ccc([N+](=O)[O-])cc2)cc1O,5,9,-19,-83,21,-6
COc1ccc(/C=N/NC(=O)c2ccc(Cn3cc([N+](=O)[O-])cn3)o2)cc1O,7,2,-1,28,-13,.
O=C(CCC1CCN(C(=O)c2cc(C(F)(F)F)ccc2Cl)CC1)NC1CC1,-7,-2,-2,-11,1,-11
O=C(Nc1ccc(N2CCN(C(=O)c3ccco3)CC2)c(Cl)c1)c1c(F)c(F)c(F)c(F)c1F,2,50*,1,30,8,49
O=c1c2ccccc2nc(/C=C/c2ccc(Br)cc2)n1CCO,1,6,1,29,78*,-13
Cc1c(NC(=O)c2cc(-c3ccccc3)nc3ccccc23)c(=O)n(-c2ccccc2)n1C,3,.,.,20,-1,.
Cc1cc([N+](=O)[O-])ccc1-c1ccc(C2Nc3ccccc3C(=O)N2O)o1 (stereo not given),70,-4,101*,41,131*,39
Cc1ccc(C(=O)Nc2cc(C)nn2CCC#N)cc1,-9,-1,-7,26,-5,6
COc1ccc(CC(=O)Nc2ccncc2Cl)cc1,102*,1,4,10,8,-59
Cc1cccc(Cc2nnc(CCC(=O)N3CCCCC3c3nccs3)o2)c1 (stereo not given),-1,-12,100*,-24,11,-1
